Measurements published in PubChem BioAssay AID624268 (The Scripps Research Institute Molecular Screening Center, 2012).
Screen size: about 360,000 compounds; about 1,500 (0.42%) were called active.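 How the source made its calls: active means inhibition above a per-plate cutoff of the control wells' mean inhibition plus 3 SD (cut at about 5.5% in these data); inactive means the rest.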 This excerpt belongs to a sample that is enriched for actives.

System: methionyl-tRNA synthetase (Trypanosoma brucei brucei)
Experiment: T. brucei MetRS inhibitors, primary screen, biochemical, luminescence (AID 624268);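 further: 0% = DMSO wells median and 100% = median of wells with control inhibitor compound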
Conditions: purified T. brucei MetRS, ATP depletion, Kinase-Glo luminescence; at 11.9 µM; stronger effect = higher value
Outline: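 Material – parasite MetRS enzyme · Medium – HEPES-MgCl2-KCl buffer plus DTT, spermine, BSA, pyrophosphatase · Reagent – ATP, methionine and E. coli bulk tRNA substrates · Times – 15 min enzyme-compound preincubation, 2 h reaction, 10 min detection, 25 °C · Measured by – luminescence of leftover ATP · Evaluation – percent inhibition relative to median high and low control wells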

Row | SMILES | inhibition
1 | CC1(C(=O)NS(=O)(=O)c2cccc(F)c2)CCN1C(=O)c1cccc2ccccc12 (stereo unspecified) | -0.25% (inactive)
2 | O=C(NNc1cc(Cl)cc(Cl)c1)c1c(F)cccc1Cl | 45.1% (active)
3 | CCCn1c(SCC(=O)Nc2ccc(C)c(S(=O)(=O)N3CCOCC3)c2)n[nH]c1=O | -1.6% (inactive)
4 | O=C(CN1CCC(NC(=O)Nc2ccccc2)CC1)Nc1cccc([N+](=O)[O-])c1 | 0.83% (inactive)
5 | COc1ccc(C2CC(c3ccc(Cl)cc3Cl)Nc3nc(N)nn32)cc1OC (stereo unspecified) | 9.33% (active)
6 | CC1(c2cccc([N+](=O)[O-])c2)CC(C)(C)N(C(=O)c2ccccc2)c2ccccc21 (stereo unspecified) | 0.07% (inactive)
7 | CC(C)(C)c1ccc(/C=C2\SC(=O)N=C2N)cc1 | 19.9% (active)
8 | CCOc1ccc2c(c1)c(=O)c(S(=O)(=O)c1ccc(C)cc1)cn2CC | -0.11% (inactive)
9 | Cn1ccsc1=NC(=O)c1cc(S(=O)(=O)N2CCOCC2)ccc1Cl | 0% (inactive)
10 | COc1ccc(CCNC(=O)C2CC3Cn4c(nc5cc(C)c(C)cc54)C3N2C)cc1 (stereo unspecified) | 0.64% (inactive)
11 | Cc1nn(Cc2ccccc2)c(C)c1C(=O)NCCCN1CCCC1=O | -0.02% (inactive)
12 | O=C(NC(=S)Nc1ccc(S(=O)(=O)Nc2ncccn2)cc1)c1cccc(Br)c1 | 0.66% (inactive)
13 | Cc1ccccc1OCC(=O)NNC(=O)c1cc(S(=O)(=O)N(C)C)ccc1N1CCCC1 | -0.26% (inactive)
14 | O=C(c1cccs1)C1C(c2ccc(Br)cc2)NC(=S)NC1(O)C(F)(F)F (stereo unspecified) | 0.24% (inactive)
15 | O=C(CSCC(=O)Nc1cccc([N+](=O)[O-])c1)Nc1ccccc1 | 8.16% (active)
16 | CCCCCn1nnnc1-c1nc2cc3ccccc3cc2[nH]c1=O | 34.6% (active)
17 | O=S(=O)(NCCc1ccc(Cl)cc1)c1cccs1 | 0.22% (inactive)
18 | O=C(Nc1ccc(Cl)cc1)N1CCc2[nH]c3ccccc3c2C1 | 64.1% (active)
19 | COc1ccc(OCC(O)CNC(=O)Nc2ccc(Cl)cc2)cc1 (stereo unspecified) | 60.1% (active)
20 | O=C(NCc1cccc(CNC(=O)Nc2cccc(O)c2)c1)Nc1cccc(O)c1 | 8.03% (active)
21 | COc1ccc(S(=O)(=O)c2c[nH]c(=S)[nH]c2=O)cc1Cl | -0.79% (inactive)
22 | Nc1cc(N)nc(SCc2cccc(F)c2)n1 | -0.35% (inactive)
23 | CN(CC(=O)NCCc1ccc(S(N)(=O)=O)cc1)CC(=O)Nc1ccc(Cl)cc1 | -0.04% (inactive)
24 | Cc1ccc(S(=O)(=O)N2CCN(C(=O)c3ccc(-n4cncn4)c([N+](=O)[O-])c3)CC2)cc1 | 1.45% (inactive)

Row | SMILES | inhibition
25 | CCN(CC(=O)Nc1c(F)cccc1F)C(=O)C1CCC1 | -0.09% (inactive)
26 | Cc1cccc(-c2cnc(C(O)c3cc(C)cc(C)c3)[nH]2)c1 (stereo unspecified) | -0.08% (inactive)
27 | COc1cccc(NC(=O)N2CCC(NC(=O)C(Cc3cccc(C)c3)NC(C)=O)CC2)c1 (stereo unspecified) | -0.33% (inactive)
28 | NCCCCCC(=O)N/N=C/c1ccc2nccnc2c1 | -0.25% (inactive)
29 | CCN1CCCC1Cn1cnc2c([nH]c3cc(OC)ccc32)c1=O (stereo unspecified) | 0.01% (inactive)
30 | OCCC1CN(Cc2cccn2-c2nccs2)CCN1CCc1ccccc1 (stereo unspecified) | -0.69% (inactive)
31 | O=C(NNC(=O)c1ccc(-n2cncn2)c([N+](=O)[O-])c1)c1ccccc1 | 17.1% (active)
32 | CCN(CC)C(=O)Cn1cc(S(=O)(=O)CC(=O)NCc2ccc3c(c2)OCO3)c2ccccc21 | -0.63% (inactive)
33 | CCO[C@H]1OC(C(=O)O)=C[C@@H](C2CCCCC2)[C@@H]1CCCO | -0.27% (inactive)
34 | Cc1ccc(O)c(CNc2nc3ccccc3[nH]2)c1 | 72.6% (active)
35 | CCN(CC)C(=O)C(=O)c1cn(CC(=O)NCc2ccc3c(c2)OCO3)c2ccccc12 | 60.8% (active)
36 | CCCCCCCC[n+]1cccc(C(=O)N2c3c(nc(N)[nH]c3=O)NC(C)C2C)c1 (stereo unspecified) | 14.2% (active)
37 | CC(C)NC(=O)c1ccc(Sc2ccccc2)c([N+](=O)[O-])c1 | -1.54% (inactive)
38 | Cc1ccc(N2C(=O)CC(NCc3ccc4c(c3)OCO4)C2=O)cc1Cl (stereo unspecified) | 12.1% (active)
39 | Cc1c(O)c(C)c2c(c1O)C(=O)C[C@@H](c1ccccc1)O2 | 1.18% (inactive)
40 | COc1ccc(CCn2ccc(O)c(Cc3ccc(Cl)cc3Cl)c2=O)cc1OC | 6.37% (active)
41 | O=C(CSc1nnc(-c2c[nH]c3ccccc23)o1)c1ccccc1 | 0.1% (inactive)
42 | Cc1csc(/N=C/N(C)C)c1C#N | -0.21% (inactive)
43 | CN(C(=O)CSc1nnc(-c2ccc(C(C)(C)C)cc2)n1C)C1CCS(=O)(=O)C1 (stereo unspecified) | -0.23% (inactive)
44 | C[C@@H]1CN([C@H](C)CO)C(=O)CCCn2cc(nn2)CO[C@H]1CN(C)S(C)(=O)=O | -1.67% (inactive)
45 | O=C(Nc1ccccc1)Nc1nnc(COc2ccccc2F)s1 | 17.3% (active)
46 | O=C(Nc1cccc([N+](=O)[O-])c1)N1CCc2ccccc2C1 | 7.11% (active)
47 | O=CN1CCN(C2CC(=O)N(c3ccc4c(c3)OCO4)C2=O)CC1 (stereo unspecified) | -2.06% (inactive)
48 | N#CCc1c[nH]c2ccc([N+](=O)[O-])cc12 | -0.24% (inactive)

Row | SMILES | inhibition
49 | Cc1ccc(-c2cc(=O)[nH]c(NCc3ccccc3)n2)cc1 | 0.58% (inactive)
50 | O=C(COC(=O)c1ccc(F)cc1F)Nc1ncccn1 | 0.09% (inactive)
51 | Cc1nn(C)c(Oc2ccc(Cl)cc2)c1C=O | -0.76% (inactive)
52 | CCOc1ccc(NC(=O)N2CC=C(n3c(=O)[nH]c4ccccc43)CC2)cc1 | -0.02% (inactive)
53 | CN(C)CCn1c(=S)[nH]c2ccc(Cl)cc2c1=O | 0.6% (inactive)
54 | Cc1ccc(-c2cnc(C(O)c3cc(Cl)cc(Cl)c3)[nH]2)cc1 (stereo unspecified) | 40.4% (active)
55 | CC1(C)CC(=O)C=C(c2cccc3c2Oc2ccccc2S3)C1 | -0.11% (inactive)
56 | O=C1COc2ccc(C(=O)COC(=O)C3CC(O)CN3S(=O)(=O)c3ccc(Cl)cc3)cc2N1 (stereo unspecified) | 0.64% (inactive)
57 | c1ccc(-c2ccc3c(c2)NC(C2Nc4cc(-c5ccccc5)ccc4O2)O3)cc1 (stereo unspecified) | -0.77% (inactive)
58 | O=C(CCCN1CCc2[nH]c3ccc(F)cc3c2C1)c1ccc(F)cc1 | 0.35% (inactive)
59 | Cc1cc(O)c(NC(=O)c2ccc(C)c([N+](=O)[O-])c2)cc1C | -1.17% (inactive)
60 | CC(CCN1CCN=C1N(C)C)c1ccccc1 (stereo unspecified) | -0.2% (inactive)
61 | COc1ccccc1-n1c(SCC(=O)Nc2ccc(Cl)cc2)nc(O)c(Cc2ccccc2)c1=O | 55.1% (active)
62 | CCOC(=O)C1=C(c2ccccc2)NC(=O)NC1c1cc(OCC)c(O)c([N+](=O)[O-])c1 (stereo unspecified) | -0.17% (inactive)
63 | O=C(COC(=O)c1ncc(Cl)c(Cl)c1Cl)NNC(=O)c1ccccc1 | -0.19% (inactive)
64 | c1ccc(CN=C2Nc3ccccc3CS2)nc1 | 11.2% (active)
65 | O=C(c1ccc(N2CCCC2=O)cc1)N1CCN(c2ccc(C(F)(F)F)cc2[N+](=O)[O-])CC1 | -0.05% (inactive)
66 | CCc1ccc(S(=O)(=O)NCC(O)COc2ccc(OC)cc2)cc1 (stereo unspecified) | -0.05% (inactive)
67 | CCNC(=O)CC1C(=O)N(c2ccc(OC)cc2)C(=O)N1CCOC (stereo unspecified) | -0.58% (inactive)
68 | O=c1c2ccccc2nc2n1C(CSCc1cccc(C(F)(F)F)c1)CS2 (stereo unspecified) | -1% (inactive)
69 | CC(C)(C)c1ccc(S(=O)(=O)NC(=O)C2(C)CCN2C(=O)CC2CC2)cc1 (stereo unspecified) | -0.1% (inactive)
70 | Cc1ccccc1OCC(=O)NNC(=O)c1ccc(-n2cncn2)c([N+](=O)[O-])c1 | 8.29% (active)
71 | O=C(Cc1ccc(S(=O)(=O)N2CCOCC2)s1)Nc1ccc(Br)c(C(F)(F)F)c1 | 9.17% (active)
72 | CC(=O)Nc1cc(-c2cccc(CO)c2)cn2c(-c3cccc(C(F)(F)F)c3)cnc12 | -0.15% (inactive)

Row | SMILES | inhibition
73 | Cc1cc(/C=N/n2cnnc2)c(C)n1-c1ccc2ncccc2c1 | 0.03% (inactive)
74 | CCCc1nnc(NC(=O)CCC(=O)NC2CC2)s1 | 0.11% (inactive)
75 | CCOc1ccc(S(=O)(=O)N2CCCCCC2)c2ccccc12 | -0.75% (inactive)
76 | C#CCNC(=O)C[C@@H]1C[C@@]2(C(=O)OCC)CCCC=C2N(Cc2ccco2)C1=O | -0.95% (inactive)
77 | O=C(O)C1CCN(c2ccc([N+](=O)[O-])cc2[N+](=O)[O-])CC1 | 0.21% (inactive)
78 | C[C@H](O)[C@@H]1C(=O)N2CCc3c([nH]c4ccccc34)[C@@H]2C[C@@H]1N(C)C(=O)Nc1ccc(F)cc1 | 1.97% (inactive)
79 | CCCCc1ccc(S(=O)(=O)NC(=O)C2(C)CCN2C(=O)c2c(C)noc2C)cc1 (stereo unspecified) | -0.38% (inactive)
80 | COc1ccc2[nH]c3nc(SCC(=O)NC4CC4)nnc3c2c1 | 0.12% (inactive)
81 | Cc1cccc(N=Nc2c(O)[nH]c3ccc(F)cc23)c1 | 0.2% (inactive)
82 | Cc1ccn2c(=O)nc(SCC(=O)NCc3ccc(F)cc3)nc2c1 | -0.43% (inactive)
83 | CC(=O)Nc1ccc(NC(=S)NC(=O)c2ccc([N+](=O)[O-])c(C)c2)cc1 | -0.17% (inactive)
84 | CCCC(NC(=O)c1ccco1)c1nc2ccccc2[nH]1 (stereo unspecified) | 0.25% (inactive)
85 | CC(C)(CNC(=O)c1cc(=O)[nH]c2ccccc12)N1CCOCC1 | 0.28% (inactive)
86 | CC(C)CNC(=O)C1CCCN(S(=O)(=O)c2ccc(-n3cnnn3)cc2)C1 (stereo unspecified) | -0.29% (inactive)
87 | CCCCc1nnc(NC(=O)CS(=O)(=O)Cc2ccccc2)s1 | -0.35% (inactive)
88 | Cc1ccc(-c2nc(COC(=O)c3c(C)noc3C)cs2)cc1 | -0.6% (inactive)
89 | Cc1cc(C(C)(C)C)cc(S(=O)(=O)Nc2ccc(C(=O)O)cc2)c1C | 0.3% (inactive)
90 | CN(C)CCNC(=O)c1ccc(-c2cn3c(-c4ccc(Oc5ccccc5)cc4)cnc3cn2)cc1 | 0.12% (inactive)
91 | CCCNS(=O)(=O)c1ccc2c(c1)CCCN2C(C)=O | -0.19% (inactive)
92 | CCc1nc(C)cn1S(=O)(=O)c1cc([N+](=O)[O-])ccc1Cl | -0.04% (inactive)
93 | Cc1ccc(S(=O)(=O)Nc2nc(CN3CCOCC3)nc3sc(C)c(C)c23)cc1 | -0.08% (inactive)
94 | O=C(CN1C(=O)CC(c2ccccc2)S(=O)(=O)c2ccccc21)NC1CCCC1 (stereo unspecified) | -0.4% (inactive)
95 | COC(=O)[C@H](CCSC)NC(=O)Nc1ccc(OC)cc1 | -0.05% (inactive)
96 | COc1ccccc1C(=O)N(Cc1ccc(C)o1)C1CCS(=O)(=O)C1 (stereo unspecified) | -0.11% (inactive)
